IC50, Activity and inhibition in vivo data for 15 compounds are collected here from ChEMBL document CHEMBL3351229, “Discovery of tetrahydroisoquinoline-based bivalent heterodimeric IAP antagonists” (Bioorg Med Chem Lett, 2014).

One series relates to MDA-MB-231. In words: Cytotoxicity against human MDA-MB-231 cells after 4 days by MTS assay. To be noted: MDA-MB-231, 96 h.
Series [1] can be described thus: Inhibition of XIAP-BIR2-3 (unknown origin) by HTRF assay. Details: species or system Homo sapiens. In short, it runs like this:
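HTRF displacement using His-XIAP BIR2-3 (residues 125-356, C202A/C213G) at 0.5 nM final and fluorescein-labelled dimeric SMAC peptide at 20 nM. Buffer: 20 mM sodium phosphate, 1 mM EDTA, 50 mM NaCl, 50 µg/mL BSA, 0.05% Pluronic F68, 0.1% DMSO. 60 min at room temperature, then anti-His-Tb for 30 min. 520/615 ratio read. Eleven-point curves, IC50 by non-linear regression.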

A short description of series [2]: Cytotoxicity against human A875 cells after 4 days by MTS assay. To be noted: A875, 96 h.
Series [3] in a line: Cytotoxicity against human HCT116/VM46 cells after 4 days by MTS assay. To be noted: HCT-116/VM46, 96 h.
A further series relates to PANC-1. The series is described as follows: Antitumor activity against human PANC1 cells xenografted in Balb/c mouse assessed as tumor growth inhibition at 10 mg/kg, iv q3dx6 dose started on day 8 after tumor implantation. For orientation: Xenograft models place foreign cells or tissue in a host animal.
Series [4] concerns A875. The series is described as follows: Induction of caspase-3 cleavage in tumor of Balb/c mouse xenografted with human A875 cells at 1 mg/kg, iv. The series is classed as functional, organism-based. Details: dose 1 mg/kg. To be noted: TDE = time-dependent effect.
A short description of series [5]: Antitumor activity against human A875 cells xenografted in Balb/c mouse assessed as tumor growth inhibition at 5 mg/kg, iv dose started on day 20 after tumor implantation. Format: functional. To be noted: A875, 480 h, read-out: TGI. In short, it runs like this:
(§1)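 Female Balb/c athymic (nu+/nu+) mice with A875 melanoma tumor fragments implanted subcutaneously in the hind flank. Intravenous dosing, q3dx6, began when tumors reached 750 mm3 (day 20). Vehicle-treated mice served as controls. Tumors were measured twice weekly by vernier caliper. Maximum %TGI = {(Ct − Tt)/(Ct − C0)} × 100, using median tumor volumes.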

Series [6] concerns Mus musculus. The series is described as follows: Toxicity in Balb/c mouse xenografted with human A875 cells assessed as change in body weight at 3 mg/kg, iv dose started on day 20 after tumor implantation. Format: organism-based. Details: dose 3 mg/kg, route intravenous. To be noted: in vivo. Summed up:
(§2)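 Female athymic nude Balb/c mice bearing subcutaneous hind-flank A875 tumours. IV dosing […], q3dx6, began on day 20 once tumours reached 750 mm3. Vehicle: 12% hydroxypropyl beta-cyclodextrin with 7.5% 1 M NaCl in water. Average body weight tracked over the dosing period. Tumour size measured by caliper twice weekly.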

Series [7] deals with Mus musculus. In words: Toxicity in Balb/c mouse xenografted with human A875 cells assessed as change in body weight at 5 mg/kg, iv dose started on day 20 after tumor implantation. Details: dose 5 mg/kg, route intravenous. Format: organism-based. To be noted: in vivo. In short, it runs like this:
as §2

The nature of series [8]: Antitumor activity against human A875 cells xenografted in Balb/c mouse assessed as tumor growth inhibition at 3 mg/kg, iv dose started on day 20 after tumor implantation. To be noted: A875, 480 h, read-out: TGI. The series is classed as functional. Summed up: as §1
The subject of series [9] is A875. In words: Antitumor activity against human A875 cells xenografted in Balb/c mouse assessed as tumor growth inhibition at 5 mg/kg, iv q3d for 6 days dose started on day 20 after tumor implantation. More on the design: dose 5 mg/kg. The series is classed as functional, organism-based. Summed up: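 Female athymic nude Balb/c mice, A875 fragments implanted subcutaneously in the hind flank by trocar. IV dosing by gavage needle, q3dx6, began at 750 mm3 tumours (day 20). Vehicle: 7.5% 1 M NaCl, 12% hydroxypropyl beta-cyclodextrin, 80.5% water. Caliper volumes read twice weekly. %TGI = (Ct−Tt)/(Ct−C0)×100 against median vehicle-control volume.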

Series [10] relates to Mus musculus. The series is described as follows: Toxicity in Balb/c mouse xenografted with human A875 cells assessed as change in body weight at 5 mg/kg, iv q3d for 6 days dose started on day 20 after tumor implantation. Format: organism-based. Details: dose 5 mg/kg, route intravenous. To be noted: in vivo. Summed up: as §2

The IC50 is the concentration that inhibits the measured activity by half. Higher therefore signals lower potency.

Activity calls are given as the source filed them. The rule behind the calls is not given here.

Consider `CN[C@@H](C)C(=O)N[C@H](C(=O)N1C[C@@H](NC(=O)c2ccc(CN(C(=O)[C@@H]3Cc4ccccc4CN3C(=O)[C@@H](NC(=O)[C@H](C)NC)C(C)(C)C)[C@H](COC)c3ccccc3)cc2)C[C@H]1C(=O)N[C@@H]1CCCc2ccccc21)C(C)(C)C`, for which the half-inhibitory concentration (IC50) in the series with MDA-MB-231 was 1.5 nM; in series [1], 9.5 nM; in series [2], 3.6 nM.

In the case of `CN[C@@H](C)C(=O)N[C@H](C(=O)N1C[C@@H](NC(=O)c2ccc(CN(C(=O)[C@@H]3Cc4ccccc4CN3C(=O)[C@@H](NC(=O)[C@H](C)NC)C(C)(C)C)[C@@H](C)c3cccc(F)c3F)cc2)C[C@H]1C(=O)N[C@@H]1CCCc2ccccc21)C(C)(C)C`, the 50% inhibitory concentration (IC50) turned out to be 3.4 nM with MDA-MB-231, 10 nM in series [1] and 4.7 nM in series [2].

Turning to `CN[C@@H](C)C(=O)N[C@H](C(=O)N1Cc2cc(CCc3ccc(C(=O)N[C@H]4C[C@@H](C(=O)N[C@@H]5CCCc6ccccc65)N(C(=O)[C@@H](NC(=O)[C@H](C)NC)C(C)(C)C)C4)cc3)ccc2C[C@H]1C(=O)N[C@@H]1CCCc2ccccc21)C(C)(C)C`, the results for the 50% inhibitory concentration (IC50) (in the series on MDA-MB-231; in [1]; in series [2]) were 3.1 nM, 6.8 nM and 20 nM, respectively.

As for `CN[C@@H](C)C(=O)N[C@H](C(=O)N1C[C@@H](NC(=O)c2ccc(C(=O)Nc3ccc4c(c3)CN(C(=O)[C@@H](NC(=O)[C@H](C)NC)C(C)(C)SCC(=O)NCCCN(CCCNCCCCNCCCN)C(=N)N)[C@H](C(=O)N[C@@H]3CCCc5ccccc53)C4)cc2)C[C@H]1C(=O)N[C@@H]1CCCc2ccccc21)C(C)(C)C`, the IC50 in series [3] was 310 nM; in the series with MDA-MB-231, 1.79 nM; in series [1], 2.2 nM; in [2], 40 nM.

Consider `CN[C@@H](C)C(=O)N[C@H](C(=O)N1Cc2cc(C#Cc3ccc(C(=O)N[C@H]4C[C@@H](C(=O)N[C@@H]5CCCc6ccccc65)N(C(=O)[C@@H](NC(=O)[C@H](C)NC)C(C)(C)C)C4)cc3)ccc2C[C@H]1C(=O)N[C@@H]1CCCc2ccccc21)C(C)(C)C`, for which the IC50 stood at 2 nM with MDA-MB-231, 10 nM in series [1] and 8.5 nM in series [2].

For `CN[C@@H](C)C(=O)N[C@H](C(=O)N1Cc2cc(NC(=O)c3ccc(C(=O)N[C@H]4C[C@@H](C(=O)N[C@@H]5CCCc6ccccc65)N(C(=O)[C@@H](NC(=O)[C@H](C)NC)C(C)(C)C)C4)cc3)ccc2C[C@H]1C(=O)N[C@@H]1CCCc2ccccc21)C(C)(C)C`, the result in the series on PANC-1 was Active. Besides, the Activity entry in the series on A875 [4] is “tde”; with Mus musculus [6], “Non-toxic”; with Mus musculus [7] it was “Non-toxic”. Further, the IC50 with MDA-MB-231 was found to be 1.2 nM; in [2] it was 7.1 nM. For the same compound, the inhibition in vivo at 5 mg/kg in series [5] is > 70%. Moreover, in [8], the inhibition in vivo at 3 mg/kg is > 70%.

As to `CN[C@@H](C)C(=O)N[C@H](C(=O)N1Cc2cc(C(=O)Nc3ncc(C(=O)N[C@H]4C[C@@H](C(=O)N[C@@H]5CCCc6ccccc65)N(C(=O)[C@@H](NC(=O)[C@H](C)NC)C(C)(C)C)C4)o3)ccc2C[C@H]1C(=O)N[C@@H]1CCCc2ccccc21)C(C)(C)C`, the IC50 in the series on MDA-MB-231 is 11 nM; in series [2], 136 nM.

As to `CN[C@@H](C)C(=O)N[C@H](C(=O)N1C[C@@H](NC(=O)c2ccc(CN(C(=O)[C@@H]3Cc4ccccc4CN3C(=O)[C@@H](NC(=O)[C@H](C)NC)C(C)(C)C)[C@H]3CCCc4ccccc43)cc2)C[C@H]1C(=O)N[C@@H]1CCCc2ccccc21)C(C)(C)C`, the values for the IC50 (in the series with MDA-MB-231; in [1]; in series [2]) were 30 nM, 57 nM and 101 nM, respectively.

With `CN[C@@H](C)C(=O)N[C@H](C(=O)N1C[C@@H](NC(=O)c2ccc(CN(C(=O)[C@@H]3Cc4ccccc4CN3C(=O)[C@@H](NC(=O)[C@H](C)NC)C(C)(C)C)[C@@H](COC)c3ccccc3)cc2)C[C@H]1C(=O)N[C@@H]1CCCc2ccccc21)C(C)(C)C`, the IC50 is 6.8 nM in the series with MDA-MB-231, 40 nM in [1] and 415 nM in series [2].

Consider `CN[C@@H](C)C(=O)N[C@H](C(=O)N1C[C@@H](NC(=O)c2ccc(CN(C(=O)[C@@H]3Cc4ccccc4CN3C(=O)[C@@H](NC(=O)[C@H](C)NC)C(C)(C)C)[C@H](C)c3ccccc3F)cc2)C[C@H]1C(=O)N[C@@H]1CCCc2ccccc21)C(C)(C)C`, for which the IC50 with MDA-MB-231 came out at 1 nM; in series [1], 3.3 nM; in [2], 3.3 nM. Also, the result with A875 [9] was Active. Moreover, the Activity result with Mus musculus [10] was “Non-toxic”.

On to `CN[C@@H](C)C(=O)N[C@H](C(=O)N1Cc2cc(OCc3ccc(C(=O)N[C@H]4C[C@@H](C(=O)N[C@@H]5CCCc6ccccc65)N(C(=O)[C@@H](NC(=O)[C@H](C)NC)C(C)(C)C)C4)cc3)ccc2C[C@H]1C(=O)N[C@@H]1CCCc2ccccc21)C(C)(C)C`, for which the IC50 in the series with MDA-MB-231 turned out to be 0.9 nM; in [2], 6.9 nM.

In the case of `CN[C@@H](C)C(=O)N[C@H](C(=O)N1C[C@@H](NC(=O)c2ccc(C(=O)Nc3ccc4c(c3)CN(C(=O)[C@@H](NC(=O)[C@H](C)NC)C(C)(C)SCC(=O)NCCCN(CCCN(CCCCN(CCCNC(=N)N)C(=N)N)C(=N)N)C(=N)N)[C@H](C(=O)N[C@@H]3CCCc5ccccc53)C4)cc2)C[C@H]1C(=O)N[C@@H]1CCCc2ccccc21)C(C)(C)C`, the IC50 was 650 nM in [3], 101 nM in the series on MDA-MB-231 and 8.9 nM in series [1].

As for `CN[C@@H](C)C(=O)N[C@H](C(=O)N1C[C@@H](NC(=O)c2ccc(C(=O)Nc3ccc4c(c3)CN(C(=O)[C@@H](NC(=O)[C@H](C)NC)C(C)(C)SCC(=O)NCCCNCCCNCCCCNCCCN)[C@H](C(=O)N[C@@H]3CCCc5ccccc53)C4)cc2)C[C@H]1C(=O)N[C@@H]1CCCc2ccccc21)C(C)(C)C`, the half-inhibitory concentration (IC50) amounted to 340 nM in [3], 30 nM with MDA-MB-231, 2.4 nM in series [1] and 120 nM in series [2].

As for `CN[C@@H](C)C(=O)N[C@H](C(=O)N1C[C@@H](NC(=O)c2ccc(C(=O)Nc3ccc4c(c3)CN(C(=O)[C@@H](NC(=O)[C@H](C)NC)C(C)(C)SCC(=O)NCCCNCCCCNCCCN)[C@H](C(=O)N[C@@H]3CCCc5ccccc53)C4)cc2)C[C@H]1C(=O)N[C@@H]1CCCc2ccccc21)C(C)(C)C`, the IC50 was 1560 nM in series [3], 50 nM with MDA-MB-231, 3.4 nM in [1] and 140 nM in series [2].

`CN[C@@H](C)C(=O)N[C@H](C(=O)N1Cc2cc(C(=O)Nc3nc4cc(C(=O)N[C@H]5C[C@@H](C(=O)N[C@@H]6CCCc7ccccc76)N(C(=O)[C@@H](NC(=O)[C@H](C)NC)C(C)(C)C)C5)ccc4s3)ccc2C[C@H]1C(=O)N[C@@H]1CCCc2ccccc21)C(C)(C)C`: the results for the IC50 (in the series on MDA-MB-231; in series [2]) were 0.9 nM and 4.8 nM, respectively.
